The values below come from article PMC2556891 (ACS chemical biology, 2008).

Structures are written as SMILES. Changes are numbered by the printed parent chain.

In data set [1] the target is ClC-ec1 (Escherichia coli, UniProt P37019). Kind of data set: Chloride flux assay with ClC-ec1 reconstituted in vesicles. Format: biochemical.
The nature of data set [2]: Stability of DIDS in aqueous solution by reversed-phase HPLC. Format: physicochemical.
Data set [3] addresses T1, ClC-0 (Torpedo marmorata, UniProt P21564).
T1 sequence (P21564 1-805): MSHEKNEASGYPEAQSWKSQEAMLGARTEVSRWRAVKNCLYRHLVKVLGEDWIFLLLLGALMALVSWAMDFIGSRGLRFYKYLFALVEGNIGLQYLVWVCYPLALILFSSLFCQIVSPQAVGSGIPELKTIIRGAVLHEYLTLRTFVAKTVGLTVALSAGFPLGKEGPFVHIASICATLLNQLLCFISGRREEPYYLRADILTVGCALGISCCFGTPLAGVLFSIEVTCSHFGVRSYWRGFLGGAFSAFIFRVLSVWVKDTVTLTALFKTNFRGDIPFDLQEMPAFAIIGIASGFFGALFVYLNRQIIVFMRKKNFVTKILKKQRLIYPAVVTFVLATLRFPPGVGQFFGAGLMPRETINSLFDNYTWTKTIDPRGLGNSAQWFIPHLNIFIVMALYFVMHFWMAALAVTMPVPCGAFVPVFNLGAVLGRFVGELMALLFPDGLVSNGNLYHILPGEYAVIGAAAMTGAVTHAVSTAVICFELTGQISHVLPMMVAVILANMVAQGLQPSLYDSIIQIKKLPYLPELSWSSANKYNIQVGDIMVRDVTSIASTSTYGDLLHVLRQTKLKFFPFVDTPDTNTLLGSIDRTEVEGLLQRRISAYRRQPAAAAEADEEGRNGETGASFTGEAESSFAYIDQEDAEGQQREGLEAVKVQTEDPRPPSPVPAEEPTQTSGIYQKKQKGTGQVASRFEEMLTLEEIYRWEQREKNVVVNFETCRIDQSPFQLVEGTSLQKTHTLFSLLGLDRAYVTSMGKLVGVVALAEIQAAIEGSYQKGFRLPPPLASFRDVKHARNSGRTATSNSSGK
Conditions: cited from earlier work.

Data set [4] deals with T2, ClC-Ka (Homo sapiens, UniProt P51800).
T2 sequence (P51800 1-687): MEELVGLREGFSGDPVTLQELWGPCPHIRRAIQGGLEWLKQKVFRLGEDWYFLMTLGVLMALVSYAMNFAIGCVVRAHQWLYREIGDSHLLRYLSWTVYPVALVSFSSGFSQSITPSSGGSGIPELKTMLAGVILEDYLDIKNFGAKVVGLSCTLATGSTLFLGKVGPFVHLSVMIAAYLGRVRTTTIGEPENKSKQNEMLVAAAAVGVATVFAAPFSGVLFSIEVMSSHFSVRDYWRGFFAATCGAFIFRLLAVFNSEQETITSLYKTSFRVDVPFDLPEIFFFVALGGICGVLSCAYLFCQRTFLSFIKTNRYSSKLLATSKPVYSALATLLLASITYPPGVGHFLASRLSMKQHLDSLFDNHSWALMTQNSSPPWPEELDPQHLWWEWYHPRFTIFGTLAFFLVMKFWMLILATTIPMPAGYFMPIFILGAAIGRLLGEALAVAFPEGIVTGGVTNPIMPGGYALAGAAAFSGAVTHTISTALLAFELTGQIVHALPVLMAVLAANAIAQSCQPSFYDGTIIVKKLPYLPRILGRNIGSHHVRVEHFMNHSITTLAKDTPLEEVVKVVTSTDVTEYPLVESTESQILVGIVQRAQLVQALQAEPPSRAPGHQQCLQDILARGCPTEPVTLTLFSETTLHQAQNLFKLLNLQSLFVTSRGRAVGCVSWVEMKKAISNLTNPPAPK
T2 sequence (Q8WZ55 1-320 Y98A partner): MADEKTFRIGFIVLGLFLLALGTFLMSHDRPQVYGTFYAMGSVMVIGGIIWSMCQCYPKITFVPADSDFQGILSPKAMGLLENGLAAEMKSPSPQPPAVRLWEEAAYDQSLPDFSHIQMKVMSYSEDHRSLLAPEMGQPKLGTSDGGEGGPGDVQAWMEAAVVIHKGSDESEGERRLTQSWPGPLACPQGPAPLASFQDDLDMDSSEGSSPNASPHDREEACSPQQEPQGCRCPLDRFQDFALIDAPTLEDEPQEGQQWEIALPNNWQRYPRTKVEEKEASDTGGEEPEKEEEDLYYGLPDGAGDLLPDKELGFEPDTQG
The following applies: cited from earlier work.

Data set [5] deals with T3, ClC-Ka N68D (Homo sapiens, UniProt P51800, N68D).
T3 sequence (P51800 1-687 N68D): T2 sequence (P51800 1-687) with N68D
T3 sequence (Q8WZ55 1-320 Y98A partner): T2 sequence (Q8WZ55 1-320 Y98A partner)
The following applies: cited from earlier work.

Data set [6] has as its target T1, ClC-0. Put plainly: ClC-0 currents, inside-out patches from Xenopus oocytes. Format: cell-based. The following applies: intracellular application, various concentrations. A digest of the protocol: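 Defolliculated Xenopus oocytes injected with 27.5 nL ClC-0 RNA (~500 ng/μL) and kept at 16 °C for 2-7 days. Test compound delivered by microfluidic switching. Holding at 0 mV; every 5 s step to +50 mV (50 ms) then −100 mV (50 ms). Instantaneous −100 mV current taken over time as I/Io; initial inhibition rate fitted; 3-5 oocytes; mean ± SEM.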

Setting [7] is: Hill fit of ClC-ec1 chloride flux inhibition.

Sequence of ClC-ec1 (P37019 whole entry): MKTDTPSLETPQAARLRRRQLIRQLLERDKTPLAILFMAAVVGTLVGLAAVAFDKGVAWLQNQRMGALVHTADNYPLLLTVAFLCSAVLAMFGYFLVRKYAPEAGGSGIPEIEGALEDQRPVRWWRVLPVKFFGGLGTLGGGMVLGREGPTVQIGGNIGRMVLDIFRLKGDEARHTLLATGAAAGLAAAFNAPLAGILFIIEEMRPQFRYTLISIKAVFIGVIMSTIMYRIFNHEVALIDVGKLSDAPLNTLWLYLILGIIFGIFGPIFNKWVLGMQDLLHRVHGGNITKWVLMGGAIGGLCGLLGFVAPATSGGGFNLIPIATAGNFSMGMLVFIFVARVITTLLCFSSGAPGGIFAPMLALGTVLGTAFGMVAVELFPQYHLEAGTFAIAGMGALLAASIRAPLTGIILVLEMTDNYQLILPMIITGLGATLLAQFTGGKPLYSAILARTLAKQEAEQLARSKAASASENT

Turning to `O=S(=O)(O)c1cc(N=C=S)ccc1C=Cc1ccc(N=C=S)cc1S(=O)(=O)O` [DIDS, 4,4′-diisothiocyanatostilbene-2,2′-disulfonic acid], in data set [1] (setting [7]), the “(A/Ao)max” value is on record as 1.08 and the Hill coefficient n is reported as 2. In data set [2] (after 3 h in aqueous solution), the “stability in aqueous solution (reversed-phase HPLC)” value is “single peak”. Moreover, the “stability in solution (HPLC)” value in data set [2] (after 48 h) is listed as “no DIDS was apparent”. Further, the “stability in solution (HPLC)” value in data set [2] (within 24 h in solution) was “partially decomposed”. Besides, the “reversibility of ClC-0 inhibition” value in data set [3] is recorded as “irreversible”. In addition, in data set [4], the “reversibility of ClC-Ka inhibition from the extracellular side” value is listed as “slowly reversible”. For the same molecule, the “decrease of apparent affinity by N68D mutation in ClC-Ka” value in data set [5] is on record as 10 fold.
For the molecule `Nc1ccc(C=Cc2ccc(N)cc2S(=O)(=O)O)c(S(=O)(=O)O)c1` [DADS, 4,4′-diaminostilbene-2,2′-disulfonic acid], the “effect on ClC-ec1 activity” value in data set [1] (at concentrations as high as 2 mM) is given as “does not affect”. In addition, in data set [6], the “effect on ClC-0” value was “no effect”.
